Test system: MS2 coat protein
Assay: apparent Kd, MS2 coat protein; higher = weaker binding; RNA-MaP array; theophylline 2 mM where present
Method in brief: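 Apparent Kd: the median of filtered binding-curve fits from single clusters. Designs were transcribed on Illumina sequencing-chip clusters by stalled E. coli RNA polymerase and titrated with SNAP-549-labelled MS2 coat protein from 0.7 or 1.5 nM, doubling to 3 µM, in 100 mM Tris-HCl pH 7.5, 80 mM KCl, 4 mM MgCl2, BSA, DTT, yeast tRNA and Tween-20. Each series ran without and then with constant ligand, and green signal was normalised to red-channel RNA signal and control-cluster median Fmax.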

[1] = designed as: OFF switch for theophylline, no ligand
[2] = ligand present: theophylline, designed as: OFF switch for theophylline
[3] = designed as: ON switch for theophylline, no ligand
[4] = ligand present: theophylline, designed as: ON switch for theophylline

Sequence	apparent Kd [1]	apparent Kd [2]	apparent Kd [3]	apparent Kd [4]
AUUAUCAUGGUCAUAUAUAUAUCUUCAGAUACCAGACUAUAUUAAGUCCCUUGGCAGCUGUUACAUGAGGAUCACCCAUGUUAUA	172 nM	43.5 nM		
AUAUGAUCAUGUGAUACCAGAAAUGGUAGUCCUCGCUGGAUUACAUGAGGAUCACCCAUGUUCCCUUGGCAGCAUAUGAUCAUAU	66.6 nM	751 nM		
AAAAUAAAUAAAACGGGUAACAUGAAGGAUACCAGCCAGGAAACUGGCCCUUGGCAGCCUCUACAUGAGGAUCACCCAUGUCCCG			445 nM	35.7 nM
AACAGGGCUUCCACGAAGCCCUAAGGUGAUACCAGCACAUGUAAGUGCCCUUGGCAGCACGGUACAUGAGGAUCACCCAUGUAGA			50.3 nM	366 nM
UUCUACAUGAGGAUCACCCAUGUGGGUGAUACCAGCACUUUUUGGUGCCCUUGGCAGCACAUGAGAAUGCCGUAAAAUCGGCGAU			334 nM	500 nM
AUCGCACCUGGUGAUACCAGCGUUUGCUCGUGACAUGAGGAUCACCCAUGUGGCCAGUGAUGCCCUUGGCAGCAUGGUCGGUGCA			230 nM	177 nM
UUCUGGUCCCGUGAUACCAGAGACAUGAGGAUCACCCAUGUACAUGAGGAUCACCCAUGUUUCCCUUGGCAGCACUGUAGGGAGC	196 nM	1220 nM		
UAUAAAAUAACAGAUACCAGCGUGUUAUAAAACAUGAGGAUCACCCAUGUAGUGAUCAAGCGCCCUUGGCAGCUGGUAUUUUAUG			79.3 nM	133 nM
UGACAUUGCUGCGAUACCAGACAUGAGGAUCACCCAUGUACCAAGGUAAGAAAAUAACAUGUCCCUUGGCAGCGCAGCAAUGUCU	14.9 nM	284 nM		
AUCGUACCUGAUGAUACCAGCAAUUGCUCGUAACAUGAGGAUCACCCAUGUGACCAGUGAUGCCCUUGGCAGCAUGGUCGGUGCA			172 nM	38.5 nM
AGCGACAUGCAUGAUACCAGCUACAUGAGGAUCACCCAUGUACGUCAGUAAUGACUGUGUAGCCCUUGGCAGCAUAGAGCAUGUU	17.4 nM	53.6 nM		
AAGGUGAUCCGUGAUACCAGCUCAACAUGAGGAUCACCCAUGUAAGCCUGGAAACAGGCGAGCCCUUGGCAGCACGGUAAUAAUA			11.9 nM	13.8 nM
AAUCUGUCGGGUGAUACCAGCCUCGGCACAUCUCGUGCCGAACAUGAGGAUCACCCAUGUGGCCCUUGGCAGCACAUGACAAAUC			381 nM	85.3 nM
ACAUGAGGAUCACCCAUGUGGCGACUUGAUACCAGACCCGCACUAGUCCCUUGGCAGCAACUACGUGUGGGACACCCAUGUGAAG	20.8 nM	33.7 nM		
ACAUGAGGAUCACCCAUGUGCAGCACGGAUACCAGCGUCCUAGUGCGCCCUUGGCAGCCGGACAUGAGGAUCACCCAUGUGUGGG	77.6 nM	219 nM		
AUUUAUGGUCGUGAUACCAGACAUACAUGAGGAUCACCCAUGUGAAAUAACAUAAUUUAGGUCCCUUGGCAGCACUUUUUAAUUA			53.8 nM	38.3 nM
AAUAACAUGAGGAUCACCCAUGUAAAAGAUACCAGAUGCAUGAUGAUCCCUUGGCAGCUUAAACGCGAUUGGAAACAAUCGCGAA			27.6 nM	148 nM
GCCCUUGGCAGCGAUACCAGCCAAAAUUAAAAUAAACCUCUACAUGAGGAUCACCCAUGUGGCCCUUGGCAGCGAUACCAGCAAA	49.7 nM	76.4 nM		
AUAUGAUCAUAUGAUACCAGAAAUGGUAUUCCUUUCUUUCUUACAUGAGGAUCACCCAUGUUCCCUUGGCAGCAUAUGAUCAUAU	174 nM	193 nM		
AUCGUACCUAGUGAUACCAGCAAGUGAUCAUAACAUGAGGAUCACCCAUGUAAUCAGUGAUGCCCUUGGCAGCAUAAUCGUUACA			193 nM	155 nM
CAUGAAGUAACUGAUACCAGUGUACACAUGAGGAUCACCCAUGUGUUGGGUUUUGUUGUACACCCUUGGCAGCAGAAUCUUUAUG	56.6 nM	100 nM		
AUAUUAGACCUGGAUACCAGCGACAUGAGGAUCACCCAUGUAUGUGCAUCAGCCAUGAUAUGCCCUUGGCAGCCACCGAGGUCGU	13.6 nM	37.2 nM		

Reference: the EternaBench riboswitch data
